# According to ChEMBL document CHEMBL3763041, “Design and synthesis of new imidazo[1,2-a]pyridine and imidazo[1,2-a]pyrazine derivatives with antiproliferative activity against melanoma cells” (Eur J Med Chem, 2016):
# Assays:
# [1] = Antiproliferative activity against human A375P cells expressing BRAF V600E mutant after 72 hrs by CellTiter-Glo assay; format: functional, cell-based
# [2] = target: Serine/threonine-protein kinase B-raf (Homo sapiens, UniProt P15056); assay: Inhibition of wild-type B-Raf (unknown origin) using MEK1 K97M as substrate preincubated for 90 mins followed by substrate addition measured after 1 hr by fluorescence polarization assay
# Procedure, shortened: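 After ATP-containing solution was added, the reaction ran 1 h at room temperature. It was stopped with ADP detection mix (EDTA, ADP² antibody, 3 nM ADP Alexa633 tracer).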
# [3] = target: Serine/threonine-protein kinase B-raf (Homo sapiens, UniProt P15056, V600E); assay: Inhibition of B-Raf V600E mutant (unknown origin) using MEK1 K97M as substrate preincubated for 90 mins followed by substrate addition measured after 1 hr by fluorescence polarization assay
# Procedure, shortened: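 Reactions used 30 nM B-Raf(V600E) enzyme with MEK1 K97M substrate. Kinase reaction ran 1 h at room temperature after ATP-containing solution was added. It was stopped with ADP detection mix (20 mM HEPES pH 7.5, 40 mM EDTA, 10 mM MgCl₂, 0.02% Brij 35, ADP² antibody, 3 nM ADP Alexa633 tracer).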
# [4] = tested on: A549; assay: Antiproliferative activity against human A549 cells after 72 hrs by CellTiter-Glo assay; format: functional, cell-based; details: A549, 72 h
# [5] = tested on: NCI-H358; assay: Antiproliferative activity against human NCI-H358 cells after 72 hrs by CellTiter-Glo assay; format: functional, cell-based; details: NCI-H358, 72 h
# [6] = Antiproliferative activity against human PC9 cells after 72 hrs by CellTiter-Glo assay; format: functional, cell-based; details: PC-9, 72 h
# [7] = Antiproliferative activity against human PC-9ER cells after 72 hrs by CellTiter-Glo assay; format: functional, cell-based
# [8] = Antiproliferative activity against human HCT116 cells after 72 hrs by CellTiter-Glo assay; format: functional, cell-based; details: HCT-116, 72 h
# [9] = Antiproliferative activity against human HKE3 cells after 72 hrs by CellTiter-Glo assay; format: functional, cell-based; details: HKE3, 72 h
# Chain of Serine/threonine-protein kinase B-raf (Homo sapiens, UniProt P15056) (P15056 whole entry): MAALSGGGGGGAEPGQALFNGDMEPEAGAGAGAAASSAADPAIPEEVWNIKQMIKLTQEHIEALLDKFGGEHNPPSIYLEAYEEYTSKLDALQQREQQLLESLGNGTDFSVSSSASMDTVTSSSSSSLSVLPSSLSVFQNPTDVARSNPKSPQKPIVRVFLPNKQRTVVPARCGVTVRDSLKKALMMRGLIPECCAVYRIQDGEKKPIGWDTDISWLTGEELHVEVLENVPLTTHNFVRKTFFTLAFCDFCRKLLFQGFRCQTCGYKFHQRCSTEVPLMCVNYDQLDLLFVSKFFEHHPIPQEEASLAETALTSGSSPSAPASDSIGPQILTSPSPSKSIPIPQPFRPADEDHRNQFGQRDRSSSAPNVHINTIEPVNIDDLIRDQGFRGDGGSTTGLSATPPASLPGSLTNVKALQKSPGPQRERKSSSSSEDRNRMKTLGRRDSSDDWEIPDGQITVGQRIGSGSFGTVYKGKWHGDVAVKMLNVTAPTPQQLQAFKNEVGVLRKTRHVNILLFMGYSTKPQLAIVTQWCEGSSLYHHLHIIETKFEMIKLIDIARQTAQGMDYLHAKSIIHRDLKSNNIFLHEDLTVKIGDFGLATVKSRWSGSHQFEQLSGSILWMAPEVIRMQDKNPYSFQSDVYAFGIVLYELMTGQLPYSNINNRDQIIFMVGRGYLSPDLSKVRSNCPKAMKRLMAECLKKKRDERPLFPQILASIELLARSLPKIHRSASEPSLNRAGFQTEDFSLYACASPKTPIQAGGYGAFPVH
# Chain of Serine/threonine-protein kinase B-raf (Homo sapiens, UniProt P15056, V600E) (P15056 2-766 V600E limits assumed): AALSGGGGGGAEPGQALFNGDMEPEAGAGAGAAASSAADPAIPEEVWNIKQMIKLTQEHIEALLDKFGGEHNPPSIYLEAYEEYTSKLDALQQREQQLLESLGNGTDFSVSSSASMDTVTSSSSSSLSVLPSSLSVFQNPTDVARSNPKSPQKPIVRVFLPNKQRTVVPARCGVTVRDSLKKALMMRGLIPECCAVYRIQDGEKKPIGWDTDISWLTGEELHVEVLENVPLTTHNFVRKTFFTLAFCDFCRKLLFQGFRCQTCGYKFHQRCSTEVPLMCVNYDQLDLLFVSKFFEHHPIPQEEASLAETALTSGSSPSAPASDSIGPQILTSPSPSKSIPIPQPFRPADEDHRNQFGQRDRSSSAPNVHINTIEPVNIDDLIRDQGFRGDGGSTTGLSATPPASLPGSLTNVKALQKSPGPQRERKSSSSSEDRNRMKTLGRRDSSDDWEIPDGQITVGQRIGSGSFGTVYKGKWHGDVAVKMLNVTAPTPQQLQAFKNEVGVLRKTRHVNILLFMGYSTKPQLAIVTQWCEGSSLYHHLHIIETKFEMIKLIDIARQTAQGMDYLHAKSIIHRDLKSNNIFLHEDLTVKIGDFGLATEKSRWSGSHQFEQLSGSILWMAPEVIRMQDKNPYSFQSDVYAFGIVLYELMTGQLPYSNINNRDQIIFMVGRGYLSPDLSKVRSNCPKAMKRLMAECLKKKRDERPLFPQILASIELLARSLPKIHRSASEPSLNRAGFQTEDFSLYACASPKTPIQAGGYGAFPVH
compound,measurement,setting,value
O=C(Nc1cccc(-c2cnc3c(NC(=O)c4ccc(F)c(C(F)(F)F)c4)nccn23)c1)Nc1ccc(Cl)c(C(F)(F)F)c1,IC50,[1],0.06 µM
same,IC50,[2],> 12.5 µM
same,IC50,[3],5.01 µM
O=C(Nc1cccc(-c2cnc3c(NC(=O)c4cc(Cl)cc(Cl)c4)nccn23)c1)Nc1ccc(Cl)c(C(F)(F)F)c1,IC50,[1],0.03 µM
same,IC50,[2],> 12.5 µM
same,IC50,[3],> 12.5 µM
same,IC50,[4],8.44 µM
same,IC50,[5],8.58 µM
same,IC50,[6],11.6 µM
same,IC50,[7],8.01 µM
same,IC50,[8],9.51 µM
same,IC50,[9],10 µM
O=C(Nc1cccc(-c2cnc3c(NC(=O)c4cc(Cl)cc(Cl)c4)nccn23)c1)Nc1ccc(F)cc1F,IC50,[1],0.06 µM
same,IC50,[2],> 12.5 µM
same,IC50,[3],> 12.5 µM
same,IC50,[4],2.61 µM
same,IC50,[5],4.17 µM
same,IC50,[6],2.77 µM
same,IC50,[7],2.56 µM
same,IC50,[8],0.88 µM
same,IC50,[9],0.62 µM
O=C(Nc1cccc(-c2cnc3c(NC(=O)c4cc(C(F)(F)F)cc(C(F)(F)F)c4)nccn23)c1)Nc1ccc(Cl)c(C(F)(F)F)c1,IC50,[1],0.01 µM
same,IC50,[2],> 12.5 µM
same,IC50,[3],> 12.5 µM
same,IC50,[4],10.4 µM
same,IC50,[5],7.55 µM
same,IC50,[6],11.6 µM
same,IC50,[7],14.6 µM
same,IC50,[8],5.31 µM
same,IC50,[9],6.35 µM
Nc1nccn2c(-c3cccc(NC(=O)Nc4ccc(F)c(Cl)c4)c3)cnc12,IC50,[1],4.34 µM
O=C(Nc1cccc(-c2cnc3c(NC(=O)c4ccccc4)cccn23)c1)c1ccc(F)c(Cl)c1,IC50,[1],8.04 µM
Nc1nccn2c(-c3cccc(NC(=O)c4cccc(OC(F)(F)F)c4)c3)cnc12,IC50,[1],13.8 µM
Nc1nccn2c(-c3cccc(NC(=O)Nc4ccc(C(F)(F)F)cc4)c3)cnc12,IC50,[1],1.1 µM
Cc1ccc(C(=O)Nc2nccn3c(-c4cccc(NC(=O)c5ccc(F)c(Cl)c5)c4)cnc23)cc1Cl,IC50,[1],0.98 µM
O=C(Nc1cccc(-c2cnc3c(NC(=O)c4ccccc4)cccn23)c1)Nc1ccc(Cl)c(Cl)c1,IC50,[1],4.46 µM
O=C(Nc1cccc(-c2cnc3c(NC(=O)c4ccccc4)cccn23)c1)c1ccc(OC(F)(F)F)cc1,IC50,[1],21.3 µM
O=C(Nc1cccc(-c2cnc3c(NC(=O)c4ccccc4)nccn23)c1)Nc1ccc(Cl)c(C(F)(F)F)c1,IC50,[1],1.41 µM
COc1cccc(C(=O)Nc2cccc(-c3cnc4c(N)nccn34)c2)c1C,IC50,[1],10.1 µM
O=C(Nc1cccc(-c2cnc3c(NC(=O)c4ccccc4)cccn23)c1)c1ccc(Cl)c(C(F)(F)F)c1,IC50,[1],> 30 µM
O=C(Nc1cccc(-c2cnc3c(NC(=O)c4cc(Cl)cc(Cl)c4)nccn23)c1)c1ccc(Cl)c(C(F)(F)F)c1,IC50,[1],0.04 µM
same,IC50,[2],> 12.5 µM
same,IC50,[3],> 12.5 µM
same,IC50,[4],3.23 µM
same,IC50,[5],4.21 µM
same,IC50,[6],3.61 µM
same,IC50,[7],3.63 µM
same,IC50,[8],1.81 µM
same,IC50,[9],0.83 µM
O=C(Nc1cccc(-c2cnc3c(NC(=O)c4cccc(C(F)(F)F)c4)nccn23)c1)Nc1ccc(F)cc1F,IC50,[1],0.44 µM
Nc1nccn2c(-c3cccc(NC(=O)c4ccccc4)c3)cnc12,IC50,[1],0.85 µM
Nc1nccn2c(-c3cccc(NC(=O)c4cc(F)cc(F)c4)c3)cnc12,IC50,[1],0.46 µM
O=C(Nc1cccc(-c2cnc3c(NC(=O)c4cc(C(F)(F)F)cc(C(F)(F)F)c4)nccn23)c1)Nc1ccc(F)cc1F,IC50,[1],0.11 µM
O=C(Nc1cccc(-c2cnc3c(NC(=O)c4ccc(C(F)(F)F)cc4)nccn23)c1)c1ccc(F)c(Cl)c1,IC50,[1],0.56 µM
O=C(Nc1cccc(-c2cnc3c(NC(=O)c4cc(Cl)c(F)c(Cl)c4)nccn23)c1)c1ccc(F)c(Cl)c1,IC50,[1],1.29 µM
O=C(Nc1cccc(-c2cnc3c(NC(=O)c4ccccc4)cccn23)c1)Nc1ccc(Cl)c(C(F)(F)F)c1,IC50,[1],2.32 µM
O=C(Nc1cccc(-c2cnc3c(NC(=O)c4cccc(OC(F)(F)F)c4)nccn23)c1)Nc1ccc(F)cc1F,IC50,[1],0.95 µM
O=C(Nc1cccc(-c2cnc3c(NC(=O)c4ccccc4)cccn23)c1)c1ccccc1,IC50,[1],> 30 µM
Nc1nccn2c(-c3cccc(NC(=O)Nc4cc(C(F)(F)F)cc(C(F)(F)F)c4)c3)cnc12,IC50,[1],9.06 µM
Nc1nccn2c(-c3cccc(NC(=O)c4cccc(Cl)c4Cl)c3)cnc12,IC50,[1],0.64 µM
O=C(Nc1cccc(-c2cnc3c(NC(=O)c4ccc(Cl)c(Cl)c4)nccn23)c1)c1ccc(F)c(Cl)c1,IC50,[1],0.9 µM
COc1cc(C(=O)Nc2cccc(-c3cnc4c(N)nccn34)c2)cc(OC)c1OC,IC50,[1],1.54 µM
O=C(Nc1cccc(-c2cnc3c(NC(=O)c4ccccc4)cccn23)c1)Nc1cccc(Cl)c1Cl,IC50,[1],15.9 µM
O=C(Nc1cccc(-c2cnc3c(NC(=O)c4ccccc4)cccn23)c1)c1ccc(Br)cc1,IC50,[1],6.35 µM
Cc1ccc(C(=O)Nc2nccn3c(-c4cccc(NC(=O)Nc5ccc(F)cc5F)c4)cnc23)cc1Cl,IC50,[1],1.98 µM
O=C(Nc1cccc(-c2cnc3c(NC(=O)c4ccccc4)cccn23)c1)c1ccc(F)c(C(F)(F)F)c1,IC50,[1],> 30 µM
